Experimental data: ChEMBL document CHEMBL1123499, “Synthesis, saludiuretic, and antihypertensive activity of 6,7-disubstituted 1(2H)- and 3,4-dihydro-1(2H)-phthalazinones” (1986)

What was measured:
Rattus norvegicus [1] = species on record: Rattus norvegicus; assay: Diuretic activity in rats at time intervals of 0-24 hours; assay type: functional, Urine
In short: (§1)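 Male Sabra rats (170-200 g), starved 18 h, given 50 mg/kg by stomach tube in saline (25 mL/kg load), eight per compound, saline and furosemide controls run alongside. Held two per metabolic cage at 22 °C without food or water. Urine volume measured at 5 and 24 h collections.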

Rattus norvegicus [2] = species on record: Rattus norvegicus; assay: Diuretic activity in rats at time intervals of 0-5 hours; assay type: functional, Urine; in short: as §1
Rattus norvegicus [3] = species on record: Rattus norvegicus; assay: Diuretic activity in rats at time intervals of 5-24 hours; assay type: functional, Urine; in short: as §1
Rattus norvegicus [4] = species on record: Rattus norvegicus; assay: Saluretic activity in rats after 5-24 hours, as sodium ion concentration in urine; assay type: functional
In short: (§2)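 Male Sabra rats (170-200 g), fasted 18 h, dosed orally 50 mg/kg in saline at 25 mL/kg, eight per compound, two per metabolic cage, no food or water. Urine collected 5 and 24 h after dosing and centrifuged. Chloride titrated with Hg(NO3)2/diphenylcarbazone after HNO3 acidification; Na+ and K+ by atomic absorption.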

Rattus norvegicus [5] = species on record: Rattus norvegicus; assay: Saluretic activity in rats after 0-24 hours, as chloride ion concentration in urine; assay type: functional; in short: as §2
Rattus norvegicus [6] = species on record: Rattus norvegicus; assay: Saluretic activity in rats after 0-24 hours, as potassium ion concentration in urine; assay type: functional; in short: as §2
Rattus norvegicus [7] = species on record: Rattus norvegicus; assay: Saluretic activity in rats after 0-24 hours, as sodium ion concentration in urine; assay type: functional; in short: as §2
Rattus norvegicus [8] = species on record: Rattus norvegicus; assay: Saluretic activity in rats after 0-5 hours, as chloride ion concentration in urine; assay type: functional; in short: as §2
Rattus norvegicus [9] = species on record: Rattus norvegicus; assay: Saluretic activity in rats after 0-5 hours, as sodium ion concentration in urine; assay type: functional; in short: as §2
Rattus norvegicus [10] = species on record: Rattus norvegicus; assay: Saluretic activity in rats after 5-24 hours, as chloride ion concentration in urine; assay type: functional; in short: as §2
Rattus norvegicus [11] = species on record: Rattus norvegicus; assay: Saluretic activity in rats after 5-24 hours, as potassium ion concentration in urine; assay type: functional; in short: as §2
Rattus norvegicus [12] = species on record: Rattus norvegicus; assay: Saluretic activity in rats after 0-5 hours, as potassium ion concentration in urine; assay type: functional; in short: as §2
Rattus norvegicus [13] = species on record: Rattus norvegicus; assay: Saluretic activity in rats after 0-24 hours, as ratio of Na+/K+ ion concentration in urine; assay type: functional; in short: as §2
Rattus norvegicus [14] = species on record: Rattus norvegicus; assay: Saluretic activity in rats after 0-5 hours, as ratio of Na+/K+ ion concentration in urine; assay type: functional; in short: as §2
Rattus norvegicus [15] = species on record: Rattus norvegicus; assay: Saluretic activity in rats after 5-24 hours, as ratio of Na+/K+ ion concentration in urine; assay type: functional; in short: as §2
Rattus norvegicus [16] = species on record: Rattus norvegicus; assay: Compound was tested for antihypertensive activity in rat after 1 hr postdose; assay type: functional
In short: (§3)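 DOCA/saline hypertensive Sprague-Dawley rats (250-350 g), six per group, given 10 mg/kg doca s.c. daily with saline until systolic BP reached 170 mmHg (usually 3-4 weeks). Oral 25 mg/kg in 5 mL/kg 1% methylcellulose. Systolic BP by tail-cuff before and 1, 4, 24 h after; drop reported as mean ± SD.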

Rattus norvegicus [17] = species on record: Rattus norvegicus; assay: Compound was tested for antihypertensive activity in rat after 24 hr postdose; assay type: functional; in short: as §3
Rattus norvegicus [18] = species on record: Rattus norvegicus; assay: Compound was tested for antihypertensive activity in rat after 4 hr postdose; assay type: functional; in short: as §3

| SMILES | Diuretic activity (Rattus norvegicus [1]) | Diuretic activity (Rattus norvegicus [2]) | Diuretic activity (Rattus norvegicus [3]) | Saluretic activity (Rattus norvegicus [4]) | Saluretic activity (Rattus norvegicus [5]) | Saluretic activity (Rattus norvegicus [6]) | Saluretic activity (Rattus norvegicus [7]) | Saluretic activity (Rattus norvegicus [8]) | Saluretic activity (Rattus norvegicus [9]) | Saluretic activity (Rattus norvegicus [10]) | Saluretic activity (Rattus norvegicus [11]) | Saluretic activity (Rattus norvegicus [12]) | Ratio (Rattus norvegicus [13]) | Ratio (Rattus norvegicus [14]) | Ratio (Rattus norvegicus [15]) | Decrease in blood pressure (Rattus norvegicus [16]) | Decrease in blood pressure (Rattus norvegicus [17]) | Decrease in blood pressure (Rattus norvegicus [18]) |
| --- | --- | --- | --- | --- | --- | --- | --- | --- | --- | --- | --- | --- | --- | --- | --- | --- | --- | --- |
| NS(=O)(=O)c1cc2c(cc1Cl)N=CNS2(=O)=O [CHLOROTHIAZIDE] | 11.9 mL | 7.2 mL | 4.7 mL | 5.03 m equiv kg-1 | 13.55 m equiv kg-1 | 7.89 m equiv kg-1 | 12.77 m equiv kg-1 | 8.8 m equiv kg-1 | 7.74 m equiv kg-1 | 4.75 m equiv kg-1 | 4.14 m equiv kg-1 | 3.75 m equiv kg-1 | 1.62 | 2.06 | 1.21 |  |  |  |
| NS(=O)(=O)c1cc2c(O)nncc2cc1Sc1ccccc1 | 7.6 mL | 2.9 mL | 4.7 mL | 4.97 m equiv kg-1 | 8.44 m equiv kg-1 | 5.7 m equiv kg-1 | 7.87 m equiv kg-1 | 3.97 m equiv kg-1 | 2.9 m equiv kg-1 | 4.47 m equiv kg-1 | 4.25 m equiv kg-1 | 1.45 m equiv kg-1 | 1.38 | 2 | 1.17 |  |  |  |
| CN1NCc2cc(S(N)(=O)=O)c(Cl)cc2C1=O | 6.1 mL | 2.7 mL | 3.4 mL | 4.94 m equiv kg-1 | 8.05 m equiv kg-1 | 4.35 m equiv kg-1 | 7.35 m equiv kg-1 | 2.76 m equiv kg-1 | 2.41 m equiv kg-1 | 5.29 m equiv kg-1 | 3 m equiv kg-1 | 1.35 m equiv kg-1 | 1.69 | 1.78 | 1.64 |  |  |  |
| NS(=O)(=O)c1cc2c(cc1Cl)C(=O)N(Cc1ccccc1)NC2 | 7.6 mL | 4 mL | 3.6 mL | 5.5 m equiv kg-1 | 10.53 m equiv kg-1 | 5.21 m equiv kg-1 | 9.51 m equiv kg-1 | 5.14 m equiv kg-1 | 4.01 m equiv kg-1 | 5.39 m equiv kg-1 | 3.29 m equiv kg-1 | 1.92 m equiv kg-1 | 1.83 | 2.1 | 1.67 |  |  |  |
| NS(=O)(=O)c1cc2c(O)nncc2cc1Cl | 11.3 mL | 7.7 mL | 3.6 mL | 4.21 m equiv kg-1 | 13.97 m equiv kg-1 | 5.06 m equiv kg-1 | 12.37 m equiv kg-1 | 9.87 m equiv kg-1 | 8.16 m equiv kg-1 | 4.1 m equiv kg-1 | 2.51 m equiv kg-1 | 2.55 m equiv kg-1 | 2.44 | 3.18 | 1.68 | 13.7 mmHg | 38 mmHg | 33.7 mmHg |
| NS(=O)(=O)c1cc2cnn(-c3cccc(C(F)(F)F)c3)c(=O)c2cc1Cl | 4.9 mL | 0.9 mL | 4 mL |  |  | 5.16 m equiv kg-1 | 7.41 m equiv kg-1 |  | 0.82 m equiv kg-1 |  | 4.67 m equiv kg-1 | 0.49 m equiv kg-1 | 1.44 | 1.66 | 1.41 | 35.6 mmHg | 27.7 mmHg | 54 mmHg |
| NS(=O)(=O)c1cc2c(cc1Cl)C(=O)N(c1cccc(C(F)(F)F)c1)NC2 | 6.1 mL | 1.6 mL | 4.5 mL | 5.6 m equiv kg-1 | 8.73 m equiv kg-1 | 4.53 m equiv kg-1 | 6.86 m equiv kg-1 | 2.07 m equiv kg-1 | 1.26 m equiv kg-1 | 6.66 m equiv kg-1 | 3.84 m equiv kg-1 | 0.69 m equiv kg-1 | 1.51 | 1.82 | 1.46 |  |  |  |
| NNc1nncc2ccccc12 [HYDRALAZINE] |  |  |  |  |  |  |  |  |  |  |  |  |  |  |  | 72.4 mmHg | 35.3 mmHg | 75.1 mmHg |
| Cn1ncc2cc(S(N)(=O)=O)c(Sc3ccccc3)cc2c1=O | 5.9 mL | 2.1 mL | 3.8 mL | 6.55 m equiv kg-1 | 8.31 m equiv kg-1 | 4.62 m equiv kg-1 | 8.6 m equiv kg-1 | 2.33 m equiv kg-1 | 2.05 m equiv kg-1 | 5.98 m equiv kg-1 | 3.42 m equiv kg-1 | 1.2 m equiv kg-1 | 1.86 | 1.7 | 1.92 |  |  |  |
| NS(=O)(=O)c1cc2c(=O)n(Cc3ccco3)ncc2cc1Cl | 2.8 mL | 1.8 mL | 1 mL | 2.4 m equiv kg-1 | 5.26 m equiv kg-1 | 3.74 m equiv kg-1 | 6.08 m equiv kg-1 | 3.8 m equiv kg-1 | 3.68 m equiv kg-1 | 1.46 m equiv kg-1 | 2.16 m equiv kg-1 | 1.58 m equiv kg-1 | 1.63 | 2.83 | 1.11 |  |  |  |
| NS(=O)(=O)c1cc2c(cc1Cl)NCNS2(=O)=O [HYDROCHLOROTHIAZIDE] |  |  |  |  |  |  |  |  |  |  |  |  |  |  |  | 28.6 mmHg | 18 mmHg | 36.7 mmHg |
| NS(=O)(=O)c1cc2cnnc(O)c2cc1Cl | 8.8 mL | 5.6 mL | 3.2 mL | 4.3 m equiv kg-1 | 9.12 m equiv kg-1 | 5.7 m equiv kg-1 | 10.44 m equiv kg-1 | 4.1 m equiv kg-1 | 6.14 m equiv kg-1 | 5.02 m equiv kg-1 | 3.19 m equiv kg-1 | 2.51 m equiv kg-1 | 1.83 | 2.44 | 1.35 |  |  |  |
| NS(=O)(=O)c1cc2c(cc1Cl)CNN(Cc1ccccc1)C2=O | 13.2 mL | 6.6 mL | 6.6 mL | 5.7 m equiv kg-1 | 13.69 m equiv kg-1 | 6.79 m equiv kg-1 | 12.6 m equiv kg-1 | 8.69 m equiv kg-1 | 6.9 m equiv kg-1 | 5 m equiv kg-1 | 4.18 m equiv kg-1 | 2.61 m equiv kg-1 | 1.86 | 2.65 | 1.36 |  |  |  |
| NS(=O)(=O)c1cc2c(=O)n(-c3cccc(C(F)(F)F)c3)ncc2cc1Cl | 6.6 mL | 2.2 mL | 4.4 mL |  |  | 4.31 m equiv kg-1 | 6.25 m equiv kg-1 |  | 2.18 m equiv kg-1 |  | 3.04 m equiv kg-1 | 1.27 m equiv kg-1 | 1.45 | 1.72 | 1.33 |  |  |  |
| NS(=O)(=O)c1cc2c(cc1Cl)CNN(c1cccc(C(F)(F)F)c1)C2=O | 11.6 mL | 4.9 mL | 6.7 mL | 4.9 m equiv kg-1 | 12.6 m equiv kg-1 | 5.41 m equiv kg-1 | 11.07 m equiv kg-1 | 7.91 m equiv kg-1 | 6.17 m equiv kg-1 | 4.69 m equiv kg-1 | 3.42 m equiv kg-1 | 1.99 m equiv kg-1 | 2.05 | 3.1 | 1.43 |  |  |  |
